dFosB act-1: activators of mouse delta FosB homodimer | purified delta FosB, TAMRA-CDK5 oligo fluorescence polarization; percent of positive-control signal above neutral wells | activation, % at 25 µM | 0.99% of 340,000 active | AID 493131;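 active means mean activation above about 17%, with every replicate also reaching it, limit read from the data, passing the limit was not always enough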
SR-BI HDL uptake: blocks mouse SR-BI lipid uptake from DiI-HDL | ldlA[mSR-BI] CHO cells, DiI-HDL uptake fluorescence, 3 h | Q61009 | 0.96% of 320,000 active | inhibition, % at 12.5 µM | AID 488896;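 active means mean replicate inhibition of at least 70% and a set share of replicates each scoring 70 or more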;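 further: 0% = median of neutral control wells and 100% = median of positive control wells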
Target sequence (Q61009 whole entry, looked up): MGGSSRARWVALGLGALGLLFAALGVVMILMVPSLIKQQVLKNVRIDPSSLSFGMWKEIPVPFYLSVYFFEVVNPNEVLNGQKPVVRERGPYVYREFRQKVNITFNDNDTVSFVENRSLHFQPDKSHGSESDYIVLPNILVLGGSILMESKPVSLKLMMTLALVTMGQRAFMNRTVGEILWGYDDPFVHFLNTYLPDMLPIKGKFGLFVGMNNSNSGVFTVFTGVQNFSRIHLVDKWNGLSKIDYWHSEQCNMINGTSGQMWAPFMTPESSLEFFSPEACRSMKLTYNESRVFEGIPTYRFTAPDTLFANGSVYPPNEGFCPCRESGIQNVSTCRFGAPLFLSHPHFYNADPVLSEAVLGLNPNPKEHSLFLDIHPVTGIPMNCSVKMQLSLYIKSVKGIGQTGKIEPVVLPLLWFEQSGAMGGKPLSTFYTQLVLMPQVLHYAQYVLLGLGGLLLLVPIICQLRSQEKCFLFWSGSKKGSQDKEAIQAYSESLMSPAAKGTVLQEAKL
PKA-R2B act: PKA-R2B complex activation | activation, % at 11.4 µM | AID 504700 | 0.079% of 340,000 active | PKA-R2B holoenzyme dissociation, Cy5-IP20 fluorescence polarization; R2B truncated from residue 108, S112A mutant; 0% DMSO only, 100% 113 µM cGMP;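 active means activation above a cutoff set at the mean over all compounds plus 3 SD, cut at about 18% in these data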;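 further: higher means more holoenzyme dissociation and a rise in polarization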
SR-BI uptake up: activators of SR-BI mediated HDL lipid uptake | CHO ldlA[mSR-BI] cells, DiI-HDL uptake fluorescence, 3 h; 100 = double the neutral-control signal | activation, % at 12.5 µM | 0.096% of 320,000 active;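 active means mean replicate activation of at least 60% and every replicate at or above 60%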;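 further: 0% = median plate neutral-control signal and 100% = twice that signal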
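System: LDL receptor-deficient CHO ldlA cells overexpressing murine SR-BI | Timing: 3 h uptake period with compound, 37 °C | Medium: HEPES-buffered (25 mM, pH 7.4) F12 plus 0.5% BSA | Dosing: Single-point compound dose | Signal: Bottom-read fluorescence, 550/595 nm | Read-out: Retained DiI signal reflecting DiI-HDL uptake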
PKA-R1A act: activates the PKA-R1A holoenzyme complex. P00514+P68181. PKA-R1A dissociation, Cy5-IP20 fluorescence polarization; scaled: DMSO 0%, 113 µM cGMP 100%. activation, % at 11.4 µM. 0.083% of 340,000 active. AID 504707;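 active means percent activation above the mean of all tested compounds plus 3 SD, cut at about 19% in these data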;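 further: higher means more PKAc released from R1A so a rise in polarization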
CDK5 p35 inh: blocks human CDK5/p35 kinase activity; Q00535+Q15078; AID 488839; Recombinant CDK5/p35, ADP-Glo luminescence, 60 min; inhibition, % at 10 µM; 0.01% of 330,000 active;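 active means highest replicate inhibition of at least 50% and at least 75% of replicates reaching 50%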;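 further: plate controls were DMSO neutral control for no effect and GW8510 at 10 µM for full effect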
dFosB act-2: delta FosB (mouse) homodimer activation. purified delta FosB, TAMRA-CDK5 oligo fluorescence polarization; normalised: neutral wells 0, positive control 100. shares compounds with dFosB act-1. 2,400 tested, under 10 active. activation, % at 24.9 µM;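 active means highest replicate activation at or above 34% and every replicate reaching that threshold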;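 further: higher polarization means more probe DNA bound by delta FosB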
R2B FP artifact: fluorescence polarization artifact in PKA-R2B activator counter-screen | shares compounds with PKA-R2B act | activation, % at 11.4 µM | 6% of 270 active | FP artifact counterscreen; in the data active means activation above about 20%;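 further: Cy5 labelled IP20 peptide probe with compound but no PKA protein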
PKA-R2B confirm: confirmation of human PKA-R2B complex activators; shares compounds with PKA-R2B act; fluorescence polarization, activation; AID 504797; activation, % at 11.4 µM; 9% of 270 active; in the data active means activation above about 19%
R1A FP artifact: fluorescence polarization artifact in PKA-R1A activator counter-screen. activation, % at 11.4 µM. Cy5-IP20 peptide alone, fluorescence polarization artifact counterscreen. shares compounds with PKA-R1A act. 7% of 280 active;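 active means mean activation over triplicate runs exceeds the adjusted cutoff derived for the parent primary screen, cut at about 19% in these data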;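 further: no PKA protein present so any polarization rise reflects compound interference; 0% = tracer peptide mix alone and 100% = mix with added PKA catalytic subunit; higher means stronger polarization artifact and likely false positive in parent screen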
PKA-R1A confirm: PKA-R1A complex activation, confirmation | shares compounds with PKA-R1A act | Cy5-IP20 fluorescence polarization, PKA-R1A holoenzyme dissociation | activation, % at 11.4 µM | 9% of 280 active | AID 504800;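 active means mean activation over replicate wells exceeds the adjusted hit threshold taken from the earlier primary screen, cut at about 20% in these data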;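 further: 0% = holoenzyme mix with DMSO only and 100% = cGMP-activated control wells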
The depositor's hits bear a star; u = inconclusive; x = no result given. Hits are enriched below; roughly 2.1% of the tested compounds scored in any of these assays.

SMILES | dFosB act-1 | SR-BI HDL uptake | PKA-R2B act | SR-BI uptake up | PKA-R1A act | CDK5 p35 inh | dFosB act-2 | others
CC(=O)Nc1ccc(S(=O)(=O)NNC(=O)COc2cc(C)ccc2C(C)C)cc1 | -1 | 12 | 20* | -12 | 7 | 0 | x | R2B FP artifact=3;PKA-R2B confirm=0
O=C(c1ccc(F)cc1F)N1CCN(c2ccccn2)CC1 | -1 | x | 3 | x | 1 | 1 | x
COc1cccc(CC(NC(C)=O)C(=O)NC2CCN(C(=O)c3ccncc3)CC2)c1OC (configuration not stated) | 1 | 0 | 19* | 0 | -5 | 1 | x | R2B FP artifact=6;PKA-R2B confirm=2
NC(=O)c1ccc(NC(=O)CSC2=Nc3ccccc3C3CC=NN23)cc1 (configuration not stated) | 25* | 1 | 3 | -1 | -3 | 0 | -2
O=C(Nc1ccc(Br)cc1)C1CCCN(C2=NS(=O)(=O)c3ccccc32)C1 (configuration not stated) | 13 | -7 | 1 | 7 | -11 | 0 | x
Cc1nc(NC(=O)CSc2ccc(-c3nc4ccccc4[nH]3)cn2)sc1C | 47* | 22 | 6 | -22 | -8 | 2 | 2
CCOc1ccccc1N(CC(=O)Nc1ccc(S(=O)(=O)N2CCOCC2)cc1)S(=O)(=O)c1ccccc1 | 53* | -4 | -5 | 4 | -1 | -3 | 0
Cc1ccccc1-n1ncc2c1CC(C)(C)CC2NC(=O)CCN1CCCCC1=O (configuration not stated) | -4 | -33 | -15 | 33 | -21 | 1 | x
CC(=O)N(c1ccc(Cl)cc1)c1nc(C)cc(C)c1C#N | 3 | -18 | 20* | 18 | 6 | 2 | x | R2B FP artifact=1;PKA-R2B confirm=3
COc1cc(NC(=O)c2ccccc2Cl)ccc1NC(=O)c1cccs1 | -7 | 67 | -3 | -67 | -10 | 3 | x
Oc1ccc(/C=N/Nc2ncnc3nc[nH]c23)cc1 | 1 | x | 22* | x | -4 | 1 | x | R2B FP artifact=2;PKA-R2B confirm=-5
Cc1nc2cc(N3CCCCC3)c(NC(=O)c3ccncc3)cc2c(=O)n1Cc1ccccc1 | 24* | 19 | -7 | -19 | 0 | -1 | 6
O=c1[nH]cnc2ncc(-c3ccc(O)cc3)nc12 | 8 | -6 | 20* | 6 | -10 | -1 | x | R2B FP artifact=7;PKA-R2B confirm=7
O=[N+]([O-])c1ccc(Sc2ccccn2)nc1 | -3 | 0 | 2 | 0 | -2 | -2 | x
CCc1ccc(NC(=O)CSC2=C(C#N)C(c3ccc4c(c3)OCO4)CC(=O)N2)cc1 (configuration not stated) | -1 | -39 | -10 | 39 | 0 | -2 | x
Cc1ccccc1Cn1c(O)c(N=NC(=S)Nc2ccccc2F)c2ccccc21 | -10 | 46 | -6 | -46 | 4 | 0 | x
COc1ccc(Br)cc1CNC(=O)CN1C(=O)C(c2ccccc2)Oc2cccnc21 (configuration not stated) | 27* | 40 | -5 | -40 | -4 | 0 | 1
COc1ccc(/C=N/NC(=O)CC(=O)N/N=C/c2ccc(OC)cc2)cc1 | 7 | 16 | -3 | -16 | -10 | 0 | x
CCN1/C(=C\C=C(C(C)=O)C(C)=O)Sc2ccccc21 | -12 | 37 | -2 | -37 | 4 | 0 | x
Cn1nc(C(F)(F)F)c2cc(C(=O)Nc3ccc(F)c(Cl)c3)sc21 | -3 | u | -16 | -73 | -15 | 1 | x
Cc1cc(O)c2c(c1)C(=O)[C@@]13Oc4c5c(c(O)c6c(O)cc(C)cc46)C(=O)C[C@H](O)[C@H]5[C@@H]1[C@@H](O)CC(=O)C3=C2O | 7 | 4 | 5 | -4 | -7 | -1 | x
Cc1cc(C)nc(SCc2ccc(C(=O)N/N=C/c3ccc(C(=O)O)cc3)cc2)n1 | -19 | 18 | -4 | -18 | -3 | 5 | x
O=C(CSc1nnc(SCc2cccc3ccccc23)s1)N/N=C/c1c[nH]c2ccccc12 | -14 | -17 | -5 | 17 | -1 | -3 | x
NC(=O)c1c(NC(=O)C2CCCO2)sc2c1CCC2 (configuration not stated) | 3 | -9 | -2 | 9 | -4 | 1 | x
COc1cccc(C2CC(c3ccccc3)=NN2S(=O)(=O)c2ccc(C)cc2)c1OC (configuration not stated) | 39* | -33 | 4 | 33 | -7 | -1 | 1
SMILES | dFosB act-1 | SR-BI HDL uptake | PKA-R2B act | SR-BI uptake up | PKA-R1A act | CDK5 p35 inh | dFosB act-2 | others
CC1CN(Cc2nnc(-c3ccccc3)o2)CC(C)O1 (configuration not stated) | -8 | -37 | 22* | 37 | -4 | 0 | x | R2B FP artifact=4;PKA-R2B confirm=2
C=CCN(CCNP(=O)(OCC)OCC)CP(=O)(OCC)OCC | -7 | -29 | 20* | 29 | 16 | -1 | x | R2B FP artifact=4;PKA-R2B confirm=0
C/C(=N/NC(=O)c1cccs1)c1ccc(NC(=O)COc2ccc(Cl)cc2)cc1 | 32* | 21 | 2 | -21 | 19* | 0 | 5 | R1A FP artifact=4;PKA-R1A confirm=5
COc1ccc(NC(=O)NCc2ccc(Cl)cc2)cc1 | -14 | 12 | -1 | -12 | -1 | 2 | x
Cc1ccc(C(=O)Nc2ccc(N3CCN(C)CC3)cc2)cc1 | -2 | 6 | -1 | -6 | -4 | 1 | x
O=C(Nc1cc(S(=O)(=O)Nc2ccccc2Cl)ccc1O)c1cc2c(s1)CCCC2 | 32* | x | -10 | x | -5 | 0 | 3
COc1ccc(/C=C2\SC(=O)N(CC(=O)NNC(=O)c3ccccc3O)C2=O)cc1 | 67* | -1 | 20* | 1 | 15 | 1 | 2 | R2B FP artifact=13;PKA-R2B confirm=21*
c1ccc(CSc2nnc(-c3c[nH]c4ccccc34)o2)cc1 | 20* | -13 | 2 | 13 | -1 | 0 | 6
COc1ccc(CC(=O)Nc2ccc(C(C)=O)cc2)cc1 | -8 | 2 | 4 | -2 | 6 | 2 | x
COc1ccc2oc(C(=O)OCC(=O)Nc3ccc(NC(C)=O)cc3)c(C)c2c1 | 36* | 30 | 25* | -30 | 20* | 0 | -8 | R2B FP artifact=8;PKA-R2B confirm=13;R1A FP artifact=8;PKA-R1A confirm=13
O=C(N/N=C/c1cc2c(cc1Br)OCO2)c1c[nH]c2ccccc12 | 29* | 3 | -13 | -3 | -10 | -1 | 2
COc1cc(-c2ccc3oc(-c4cccc(C)c4)c(C#CC4(O)CCCCC4)c3c2)cc(OC)c1OC | -2 | 68 | -18 | -68 | -7 | 0 | x

Assay outcomes deposited in PubChem by several laboratories.
